Laboratory results published in article PMC9054602 (RSC Advances, 2020).

Assays:
PRRSV VR2332 strain = assay: Antiviral activity by IFA, PRRSV VR2332 in MARC-145 cells; assay type: cell-based; settings: Porcine reproductive and respiratory syndrome virus, MARC145
Outline: (§1)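 MARC-145 monolayers infected at 0.05 MOI for 2 h at 37 °C. Inoculum removed and fresh medium with serial compound concentrations added. Cells then fixed in 4% paraformaldehyde, permeabilized with Triton X-100, blocked with BSA and stained for N protein (mAb 4A5, 1:400, 4 °C overnight), with Alexa 568 secondary and DAPI. Red and blue ODs digitized; protection % derived against DMSO wells. EC50 by nonlinear regression; three independent experiments.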

PRRSV GD-XH strain = assay: Antiviral activity by indirect immunofluorescence assay; assay type: cell-based, porcine reproductive and respiratory syndrome virus; settings: MARC-145 cells; for EC50: Porcine reproductive and respiratory syndrome virus, MARC145, PRRSV GD-XH (0.05 MOI), IFA at 48 hpi; for Selectivity index (SI): ratio of CC50 to EC50, PRRSV GD-XH
PRRSV CH-1a strain = assay: Antiviral activity by IFA, PRRSV CH-1a in MARC-145 cells; assay type: cell-based; settings: Porcine reproductive and respiratory syndrome virus, MARC145
Outline: as §1

PRRSV NADC30-like strain = assay: Antiviral activity by IFA, PRRSV NADC30-like in MARC-145 cells; assay type: cell-based; settings: Porcine reproductive and respiratory syndrome virus, MARC145
Outline: as §1

NC(=O)c1ncn([C@@H]2O[C@H](CO)[C@@H](O)[C@H]2O)n1 [Ribavirin]
EC50 (PRRSV VR2332 strain): 22.3 ± 3.1 µM | EC50 (PRRSV GD-XH strain): 23.7 ± 3.1 µM | Selectivity index (SI) (PRRSV GD-XH strain): >27 | EC50 (PRRSV CH-1a strain): 31.5 ± 2.8 µM | EC50 (PRRSV NADC30-like strain): 16.8 ± 2.1 µM

C[C@H]1[C@H](C)CC[C@]2(C(=O)O)CC[C@]3(C)C(=CC[C@@H]4[C@@]5(C)CC[C@H](O)C(C)(C)[C@@H]5CC[C@]43C)[C@H]12 [UA, Ursolic acid]
EC50 (PRRSV VR2332 strain): 5.66 ± 0.52 µM | EC50 (PRRSV GD-XH strain): 8.03 ± 0.93 µM | Selectivity index (SI) (PRRSV GD-XH strain): 8.1 | EC50 (PRRSV CH-1a strain): 11.3 ± 0.78 µM | EC50 (PRRSV NADC30-like strain): 5.03 ± 0.35 µM
